Results from paper PMC3428429 (Biochimica et biophysica acta, 2012).

What was measured:
[1] = Incremental leakage assay
[2] = Serial dilution leakage assay; conditions: independent of total P:L (0.05 to 0.001)
Method in brief: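 Terbium-loaded LUVs (100 nm extruded; 50 mM TbCl₃, 100 mM sodium citrate, 10 mM TES pH 7.2 inside), external Tb removed by gel filtration. Outside buffer is 300 mM NaCl, 10 mM TES pH 7.2 with 50 μM DPA. Test compound runs 0.078–1.25 μM at six fixed total P:L ratios in 96-well plates. Triton X-100 wells with matched lipid give 100% leakage. Repeated with BSA to block well adsorption.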

[3] = Two step assay, step one: terbium/DPA leakage from vesicles
[4] = Two step assay, step two: dithionite quenching of NBD lipids; conditions: 1 μM peptide, at least 8 h

| Substance | leakage in multiple lipid additions, PEG-lipid vesicles ([1]; vesicles containing 5 mol % PEG2000-headgroup conjugated lipids, supplemental Figure S5A) | lipid exchange between vesicles along with peptide ([1]; vesicles doped with fluorescent lipids, supplemental Figure S5B) | peptide concentration at which all leakage curves reach 100% leakage [2] | lowest P:L ratio with measurable pore-forming activity ([3]; 1:10000 or 10 peptides per vesicle, supplemental Figure S1) | access to the vesicle interior at equilibrium ([4]; P:L = 0.005 (1:200)) | access to NBD lipids at equilibrium ([4]; P:L=0.02 (1:50), only in PG-containing vesicles) | terbium leakage ([3]; P:L=0.02 (1:50), only in PG-containing vesicles, 1 μM peptide, at least 8 h) |
| --- | --- | --- | --- | --- | --- | --- | --- |
| Ac-UPUAUAQUVUGLUPVUUQQF-OH [alamethicin] | near complete leakage in multiple lipid additions | no lipid exchange between vesicles | ≤ 500 nM | ≤ 0.0001 | – | – | – |
| ALWKTMLKKLGTMALHAGKAALGAAADTISQGTQ [dermaseptin S1] | – | – | – | – | no access to the vesicle interior at equilibrium | high access to NBD lipids | high leakage |
